Data from ChEMBL document CHEMBL4152350, “A new multifunctional hydroxytyrosol-clofibrate with hypolipidemic, antioxidant, and hepatoprotective effects” (Bioorg Med Chem Lett, 2018).
Calls of active or inactive are those of the source. The rule behind the calls is not given here.

Tests used:
[1] = Antioxidant activity assessed as DPPH radical scavenging activity after 30 mins; format: functional
Mus musculus [2] = assay: Antioxidant activity in ICR mouse assessed as serum SOD levels at 240 umol/kg/day administered po for 2 months (reference value: 337.64 +/- 4.82 U/ml); format: functional
Method in brief: (§1)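 Male ICR mice (20.0 ± 2.0 g) received 240 µmol/kg/day; normal controls got an equal volume of vehicle. Commercial kits measured serum SOD, CAT and MDA and hepatic GSH and GSSG, with the GSH/GSSG ratio calculated. Groups were compared with normal and CF groups.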

Mus musculus [3] = assay: Hepatoprotective activity in ICR mouse assessed as serum AST levels at 240 umol/kg/day administered po for 2 months (reference value: 107.25 +/- 2.77 U/L); format: functional
Mus musculus [4] = assay: Antioxidant activity in ICR mouse assessed as hepatic GSH levels at 240 umol/kg/day administered po for 2 months (reference value: 43.38 +/- 4.59 microM); format: functional; method in brief: as §1
Mus musculus [5] = assay: Hepatoprotective activity in ICR mouse assessed as serum APK levels per 100 ml at 240 umol/kg/day administered po for 2 months (reference value: 20.02 +/- 0.61 U); format: functional
Mus musculus [6] = assay: Hepatoprotective activity in ICR mouse assessed as hypertrophy at 240 umol/kg/day administered po for 2 months by histopathological analysis; format: functional, organism-based
Method in brief: (§2)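 Liver slices from male ICR mice (20.0 ± 2.0 g) were examined histopathologically after 240 µmol/kg/day dosing; normal controls received the same volume of vehicle.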

Mus musculus [7] = assay: Hypolipidemic activity in Triton WR 1339-induced acute hyperlipidemic ICR mouse model assessed as decrease in plasma triglyceride levels at 240 umol/kg, ig for one week followed by Triton WR 1339 challenge on day 6 measured after 24 hrs; format: functional; parameters: scale not given: the % may be the effect or the level left
Method in brief: (§3)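 Acute hyperlipidemia was induced with Triton WR 1339 in mice given 240 µmol/kg intragastrically for 7 days. Plasma TG and TC are expressed as percent reduction, and plasma MDA in nmol/mL. Data are mean ± SEM, n=8, compared against the blank and model groups.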

Mus musculus [8] = assay: Hypolipidemic activity in Triton WR 1339-induced acute hyperlipidemic ICR mouse model assessed as decrease in total cholesterol levels in plasma at 240 umol/kg, ig for one week followed by Triton WR 1339 challenge on day 6 measured after 24 hrs; format: functional; parameters: scale not given: the % may be the effect or the level left; method in brief: as §3
Mus musculus [9] = assay: Hepatoprotective activity in ICR mouse assessed as midzonal mitosis at 240 umol/kg/day administered po for 2 months by histopathological analysis; format: functional, organism-based; method in brief: as §2
Mus musculus [10] = assay: Antioxidant activity in ICR mouse assessed as hepatic GSSG levels at 240 umol/kg/day administered po for 2 months (reference value: 2.91 +/- 0.31 microM); format: functional; method in brief: as §1
Mus musculus [11] = assay: Hepatoprotective activity in ICR mouse assessed as liver weight at 240 umol/kg/day administered po for 2 months (reference value: 1.49 +/- 0.42 g); format: functional
Mus musculus [12] = assay: Toxicity in ICR mouse assessed as body weight at 240 umol/kg/day administered po for 2 months (reference value: 36.8 +/- 0.70 g); format: organism-based; settings: in vivo
Mus musculus [13] = assay: Hepatoprotective activity in ICR mouse assessed as centrilobular hypertrophy at 240 umol/kg/day administered po for 2 months by histopathological analysis; format: functional, organism-based; method in brief: as §2
Mus musculus [14] = assay: Antioxidant activity in ICR mouse assessed as serum CAT levels at 240 umol/kg/day administered po for 2 months (reference value: 2.83 +/- 0.22 U/ml); format: functional; method in brief: as §1
Mus musculus [15] = assay: Hepatoprotective activity in ICR mouse assessed as hepatocyte hyperplasia at 240 umol/kg/day administered po for 2 months by histopathological analysis; format: functional, organism-based; method in brief: as §2
Mus musculus [16] = assay: Hepatoprotective activity in ICR mouse assessed as serum ALT levels at 240 umol/kg/day administered po for 2 months (reference value: 36.25 +/- 1.08 U/L); format: functional
Mus musculus [17] = assay: Antioxidant activity in ICR mouse assessed as serum MDA levels at 240 umol/kg/day administered po for 2 months (reference value: 6 +/- 0.20 microM); format: functional; method in brief: as §1
Mus musculus [18] = assay: Antioxidant activity in ICR mouse assessed as hepatic GSH to GSSG ratio at 240 umol/kg/day administered po for 2 months (reference value: 16.4 +/- 2.34); format: functional; method in brief: as §1
Mus musculus [19] = assay: Hepatoprotective activity in ICR mouse assessed as serum TBIL levels at 240 umol/kg/day administered po for 2 months (reference value: 0.63 +/- 0.09 microM); format: functional
[20] = Antioxidant activity assessed as hydroxyl radical scavenging activity after 60 mins; format: functional
Mus musculus [21] = assay: Hepatoprotective activity in ICR mouse assessed as liver coefficient at 240 umol/kg/day administered po for 2 months (reference value: 40.50 +/- 0.71 mg/g); format: functional
Mus musculus [22] = assay: Hypolipidemic activity in Triton WR 1339-induced acute hyperlipidemic ICR mouse model assessed as decrease in malonaldehyde levels in plasma at 240 umol/kg, ig for one week followed by Triton WR 1339 challenge on day 6 measured after 24 hrs; format: functional; parameters: scale not given: the % may be the effect or the level left; method in brief: as §3

Row | Compound | Activity [1] | Activity (Mus musculus [2]) [U/ml] | Activity (Mus musculus [3]) [U/L] | Activity (Mus musculus [4]) [µM] | Activity (Mus musculus [5]) [U] | Activity (Mus musculus [6]) | Activity (Mus musculus [7]) [%] | Activity (Mus musculus [8]) [%] | Activity (Mus musculus [9]) | Activity (Mus musculus [10]) [µM] | Activity (Mus musculus [11]) [g] | Activity (Mus musculus [12]) [g] | Activity (Mus musculus [13]) | Activity (Mus musculus [14]) [U/ml] | Activity (Mus musculus [15]) | Activity (Mus musculus [16]) [U/L] | Activity (Mus musculus [17]) [µM] | Ratio (Mus musculus [18]) | Activity (Mus musculus [19]) [µM] | Activity [20] | also measured
1 | CC(C)(Oc1ccc(Cl)cc1)C(=O)OCCc1ccc(O)c(O)c1 | Active | 275.2 | 121.37 | 22.87 | 17.57 | Active | 30 | 33 | Active | 4.85 | 1.48 | 33.4 | Active | 2.04 | Active | 39.75 | 6.44 | 4.1 | 0.95 | Active | Activity (Mus musculus [21]): 44.17 mg/g; Activity (Mus musculus [22]): 29%
2 | CCOC(=O)C(C)(C)Oc1ccc(Cl)cc1 [CLOFIBRATE] | inactive | 228.32 | 157.5 | 11.6 | 28.64 | inactive | 24 | 23 | inactive | 6.24 | 1.77 | 33.8 | inactive | 3.86 | inactive | 63.13 | 7.79 | 2.1 | 13.09 | inactive | Activity (Mus musculus [21]): 52.12 mg/g; Activity (Mus musculus [22]): 14%
